Rows were chosen to be rich in hits. Some 1.1% of all compounds tested hit in one or more screens of this group.
CAL PDZ FP-1: CAL PDZ peptide-binding inhibitors, primary screen, biochemical, fluorescence polarization, Cer-tagged CAL PDZ, HTS; Golgi-associated PDZ and coiled-coil motif-containing protein (Homo sapiens), Q9HD26; purified CAL PDZ, TMR-peptide fluorescence polarization, 1 h; inhibition, % at 20 µM; hit rate 0.02% among 330,000; AID 504414, 2011;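 active = highest replicate inhibition of at least 40%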;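 note: plate controls were DMSO neutral control wells for no effect and unlabeled competitor peptide control wells for full effect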
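System: tagged CAL PDZ domain. Schedule: 1 h room-temperature incubation prior to read. Signal: fluorescence polarization (mP). Measure: percent inhibition from loss of millipolarization.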
C-LANA FP: inhibitors of KSHV C-LANA binding to DNA, primary screen, biochemical, fluorescence polarization, FAM-LBS DNA, MBP-C-LANA, single point | Kaposi's sarcoma herpesvirus LANA C-terminal domain (residues 932-1162) DNA binding | inhibition, % at 9 µM | hit rate 0.078% among 340,000;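 active = highest replicate inhibition at or above 60% at 9 µM, even if other replicates fall short; inactive = all replicates below 60% inhibition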;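 note: 0% = neutral control wells and 100% = 4 µM acridine orange control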
miR-122 sensor: miR-122 Renilla sensor signal increase in Huh7, primary screen, miR-122 inhibitor project, cell-based, single point, plate reader; AID 602342, 2012; Huh7 miR-122 Renilla luciferase sensor, 48 h; neutral wells = 0, positive control = 100; hit rate 0.3% among 340,000; activation (reporter increase), % at 12.5 µM;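 active = mean replicate activation score at least 90 and every replicate individually at or above 90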;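 note: higher luciferase means less miR-122 activity so hits act as miR-122 inhibitors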
CAL PDZ FP-2: untagged CAL PDZ binding inhibitors, primary screen, biochemical, fluorescence polarization, HTS; inhibition, % at 24.9 µM; purified CAL PDZ, TMR-peptide fluorescence polarization, 1 h; AID 602252, 2012; hit rate 0.92% among 300,000; Golgi-associated PDZ and coiled-coil motif-containing protein (Homo sapiens), Q9HD26;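 active = mean inhibition of at least 30% with at least half of replicates also reaching 30%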;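 note: 0% = DMSO neutral control and 100% = excess unlabeled competitor peptide PRC23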
Keap1 Nrf2 FP: Keap1-Nrf2 protein-protein interaction inhibitors, primary screen, biochemical, fluorescence polarization, single point; Kelch-like ECH-associated protein 1 (Homo sapiens), Q14145; hit rate 0.15% among 340,000; Keap1 Kelch-Nrf2 peptide fluorescence polarization, 1536-well; inhibition, % at 9.4 µM; in the data active = inhibition above about 12%;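 note: human Keap1 Kelch domain with fluorescein labeled Nrf2 9mer peptide probe; 0% = neutral control wells and 100% = peptide positive control; higher means more block of Keap1 binding to Nrf2 peptide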
Target sequence (Q14145 whole entry, looked up, the tested form may be a part): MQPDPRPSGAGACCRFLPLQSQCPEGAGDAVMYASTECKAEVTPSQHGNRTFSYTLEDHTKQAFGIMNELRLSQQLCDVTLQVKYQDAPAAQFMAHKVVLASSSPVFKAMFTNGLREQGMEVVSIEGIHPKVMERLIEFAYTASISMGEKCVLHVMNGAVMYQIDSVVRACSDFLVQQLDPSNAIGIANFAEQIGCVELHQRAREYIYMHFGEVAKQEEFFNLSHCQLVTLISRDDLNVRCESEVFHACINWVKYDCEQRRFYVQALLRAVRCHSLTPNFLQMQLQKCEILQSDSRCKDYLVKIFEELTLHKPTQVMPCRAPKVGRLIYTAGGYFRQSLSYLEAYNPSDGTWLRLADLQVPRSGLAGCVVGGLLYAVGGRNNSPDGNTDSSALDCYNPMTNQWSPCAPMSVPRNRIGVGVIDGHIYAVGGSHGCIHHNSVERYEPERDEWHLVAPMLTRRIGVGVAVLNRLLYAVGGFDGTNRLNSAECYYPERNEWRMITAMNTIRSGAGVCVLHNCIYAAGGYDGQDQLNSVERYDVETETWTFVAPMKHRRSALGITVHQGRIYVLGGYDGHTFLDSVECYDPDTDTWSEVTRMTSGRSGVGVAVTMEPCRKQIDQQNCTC
The depositor's hits bear a star; x = no result given; [ ] = another dose, or the depositor's remark.

SMILES	CAL PDZ FP-1	C-LANA FP	miR-122 sensor	CAL PDZ FP-2	Keap1 Nrf2 FP
COCCSc1nnc(NC(=O)c2ccc(OC)c([N+](=O)[O-])c2)s1	1	-1	x	53*	2
O=C(C[C@@H]1CC[C@H]2[C@@H](COC[C@H](O)CN2Cc2ccc(F)cc2)O1)NCc1ccccc1Cl	x	x	-9[16.7 µM]	x	x
Cc1ccc(-c2ccc3c(c2)O[C@H](CN(C)C(=O)CN(C)C)[C@H](C)CN([C@@H](C)CO)S3(=O)=O)cc1	x	x	-14[16.7 µM]	x	x
Cc1noc(C)c1NC(=O)N(C)C[C@H]1Oc2ccc(NC(=O)Nc3cccc4ccccc34)cc2C(=O)N([C@H](C)CO)C[C@H]1C	x	x	10[16.7 µM]	x	x
Cc1cc(C)c(N2C(=NC(=O)CCCC(=O)O)SC3CS(=O)(=O)CC32)c(C)c1 (configuration not stated)	0	0	-1	41*	6
Cc1ccc(NS(=O)(=O)c2csc(C(N)=O)c2)cc1C	x	1	99*	-7	1
C=CCOc1ccc(Br)cc1CNC(C)(C)CO	1	0	x	-4	-5
CCc1cccc(NS(=O)(=O)c2ccc3c(c2)oc(=O)n3C)c1	-2	0	51	-5	3
Nn1c(SCC(=O)Nc2ccc(S(N)(=O)=O)cc2)nnc1-c1ccco1	-1	0	2	37*	2
CC(C(=O)NCC1CCCO1)N1C(=O)C2C3CC(C(Br)C3Br)C2C1=O (configuration not stated)	1	0	-2	109*	-5
CCc1noc(C)c1C(=O)Nc1nc2c(C)cccc2s1	-3	-2	-4	-7	3
CCNC(=O)C[C@@H]1CC[C@@H]2[C@@H](COc3ccc(NC(=O)Nc4c(C)noc4C)cc3C(=O)N2C)O1	x	x	1[16.7 µM]	x	x
CCCn1c(O)c(/C=C2\C=NN=C2c2ccccc2)sc1=S	-1	-1	-7	x	1
Cc1cc(C(=O)Nc2cccc3c2O[C@@H](CN(C)Cc2ccc(C(F)(F)F)cc2)[C@H](C)CN([C@H](C)CO)C3=O)n(C)n1	x	x	127*[16.7 µM]	x	x
CCOc1ccccc1CN1CCC(n2nccc2NC(=O)C2CCCC2)CC1	112*	0	-8	5	0
Cc1nn2c(-c3ccc(F)cc3)ccnc2c1Br	-2	-1	x	0	1
CC1CCC(NC(=O)c2nn(C)c3c2CSc2ccccc2-3)CC1 (configuration not stated)	-2	-2	11	70*	2
CCOc1cc(/C=N/NC(=O)c2ccncc2)cc(Cl)c1OS(C)(=O)=O	-4	-1	0	54*	1
O=C(c1cccc(F)c1F)N1CCCC1	0	0	5	x	-1
C[C@H](CO)N1C[C@H](C)[C@H](CN(C)C)Oc2ccc(NS(=O)(=O)c3ccc(Cl)cc3)cc2CC1=O	x	x	-3[16.7 µM]	x	x
C[C@H]1CN([C@@H](C)CO)C(=O)c2cc(NC(=O)C3CC3)ccc2O[C@H]1CN(C)Cc1ccc(-c2ccccc2)cc1	x	x	-12[16.7 µM]	x	x
COc1cc(C(=O)NC(c2ccccc2)c2ccccc2)cc(OC)c1OC	0	0	-8	51*	-3
Cc1cccc(N2CCN(C(=O)c3ccc(NC4=NC5CS(=O)(=O)CC5S4)cc3)CC2C)c1 (configuration not stated)	0	-1	-3	93*	-1
CC1CCc2c(nc3nc[nH]n3c2=O)C1 (configuration not stated)	-1	2	-2	-7	-2
C[C@@H]1CN([C@@H](C)CO)C(=O)c2cccc(NC(=O)C3CCOCC3)c2O[C@H]1CN(C)Cc1ccc(Oc2ccccc2)cc1	x	x	76[16.7 µM]	x	x
Cc1cc(C)cc(NC(=O)C2CCN(S(C)(=O)=O)CC2)c1	-1	0	-2	-4	-3

Compound activity deposited in PubChem by Broad Institute.
